ChEMBL document CHEMBL1221307, “Substituted 2H-isoquinolin-1-ones as potent Rho-kinase inhibitors: part 2, optimization for blood pressure reduction in spontaneously hypertensive rats” (Bioorg Med Chem Lett, 2010)

How the values were obtained:
Type in all cases: ADME, organism-based
[1] = AUC in rat at 0.5 mg/kg, iv; set-up: dose 0.5 mg/kg, route intravenous; details: plasma
In short: (§1)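 Rats given 0.5 mg/kg iv and 10 mg/kg po. The iv plasma values are the mean from three rats; the po plasma values come from a single rat.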

[2] = AUC in rat at 10 mg/kg, po; set-up: dose 10 mg/kg, route oral; details: plasma; in short: as §1
[3] = Oral bioavailability in rat at 10 mg/kg; details: in vivo; in short: as §1

SMILES	AUC [1]	AUC [2]	bioavailability [3]
CN1CCC(C(=O)Nc2cc3cc[nH]c(=O)c3cc2Cl)CC1	0.127 µg·h/mL	1.78 µg·h/mL	70%
N[C@H]1CC[C@@H](C(=O)Nc2cc3cc[nH]c(=O)c3cc2Cl)CC1	0.119 µg·h/mL	0.338 µg·h/mL	20%
O=C(Nc1cc2cc[nH]c(=O)c2cc1Cl)C1CCNCC1	0.161 µg·h/mL	0.141 µg·h/mL	4.4%
